# In ChEMBL document CHEMBL1146076, “Identification of potent and selective inhibitors of PDGF receptor autophosphorylation” (J Med Chem, 2006):
# Experiments:
# [1] = target: Platelet-derived growth factor receptor alpha (Homo sapiens, UniProt P16234); experiment: Inhibition of PDGFR alpha phosphorylation in G292 cell; type: functional, cell-based
# How it was run: (§1)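 Cell-based ELISA on intact cells: PDGFR-α in G292 cells, c-kit in M07e cells, both quiesced in 0.1% FBS medium. Serial compound concentrations were added for 1 h at 37 °C, then 50 ng/mL PDGF-AA (G292) or SCF (M07e) was added. Lysates were captured on anti-phosphotyrosine (PY-20) plates overnight at 4 °C. Detection used anti-PDGFR-α or anti-c-kit plus HRP, read at A450. IC50 is the mean of two tests.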
# [2] = target: Mast/stem cell growth factor receptor Kit (Homo sapiens, UniProt P10721); experiment: Inhibition of c-kit receptor phosphorylation in M07e cell; type: functional, cell-based; how it was run: as §1
# Mast/stem cell growth factor receptor Kit, sequence (P10721 whole entry): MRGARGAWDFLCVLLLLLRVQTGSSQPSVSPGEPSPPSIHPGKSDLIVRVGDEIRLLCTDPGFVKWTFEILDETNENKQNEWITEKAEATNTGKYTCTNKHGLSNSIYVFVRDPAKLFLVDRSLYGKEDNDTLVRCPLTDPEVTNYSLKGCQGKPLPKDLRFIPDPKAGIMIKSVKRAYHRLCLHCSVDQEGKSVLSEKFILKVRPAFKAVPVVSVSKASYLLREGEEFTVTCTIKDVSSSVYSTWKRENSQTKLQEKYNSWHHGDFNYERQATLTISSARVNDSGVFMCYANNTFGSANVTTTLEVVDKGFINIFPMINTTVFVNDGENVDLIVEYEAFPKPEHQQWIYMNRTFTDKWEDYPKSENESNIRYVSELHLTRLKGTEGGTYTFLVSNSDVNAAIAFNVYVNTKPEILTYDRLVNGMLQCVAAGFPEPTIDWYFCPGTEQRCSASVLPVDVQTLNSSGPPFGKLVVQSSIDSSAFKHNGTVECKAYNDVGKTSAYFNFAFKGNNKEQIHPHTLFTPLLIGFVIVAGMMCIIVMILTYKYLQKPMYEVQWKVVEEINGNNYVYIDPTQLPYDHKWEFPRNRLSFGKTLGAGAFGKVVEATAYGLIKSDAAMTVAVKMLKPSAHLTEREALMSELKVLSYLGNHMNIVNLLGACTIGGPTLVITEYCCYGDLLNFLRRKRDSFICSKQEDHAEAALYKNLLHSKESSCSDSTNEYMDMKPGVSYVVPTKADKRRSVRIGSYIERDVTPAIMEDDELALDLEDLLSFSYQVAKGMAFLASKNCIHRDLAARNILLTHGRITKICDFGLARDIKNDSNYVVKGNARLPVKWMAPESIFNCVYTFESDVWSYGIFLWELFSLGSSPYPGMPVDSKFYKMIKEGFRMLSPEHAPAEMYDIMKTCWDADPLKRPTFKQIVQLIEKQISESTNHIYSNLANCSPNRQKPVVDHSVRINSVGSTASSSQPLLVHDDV
# Platelet-derived growth factor receptor alpha, sequence (P16234 whole entry): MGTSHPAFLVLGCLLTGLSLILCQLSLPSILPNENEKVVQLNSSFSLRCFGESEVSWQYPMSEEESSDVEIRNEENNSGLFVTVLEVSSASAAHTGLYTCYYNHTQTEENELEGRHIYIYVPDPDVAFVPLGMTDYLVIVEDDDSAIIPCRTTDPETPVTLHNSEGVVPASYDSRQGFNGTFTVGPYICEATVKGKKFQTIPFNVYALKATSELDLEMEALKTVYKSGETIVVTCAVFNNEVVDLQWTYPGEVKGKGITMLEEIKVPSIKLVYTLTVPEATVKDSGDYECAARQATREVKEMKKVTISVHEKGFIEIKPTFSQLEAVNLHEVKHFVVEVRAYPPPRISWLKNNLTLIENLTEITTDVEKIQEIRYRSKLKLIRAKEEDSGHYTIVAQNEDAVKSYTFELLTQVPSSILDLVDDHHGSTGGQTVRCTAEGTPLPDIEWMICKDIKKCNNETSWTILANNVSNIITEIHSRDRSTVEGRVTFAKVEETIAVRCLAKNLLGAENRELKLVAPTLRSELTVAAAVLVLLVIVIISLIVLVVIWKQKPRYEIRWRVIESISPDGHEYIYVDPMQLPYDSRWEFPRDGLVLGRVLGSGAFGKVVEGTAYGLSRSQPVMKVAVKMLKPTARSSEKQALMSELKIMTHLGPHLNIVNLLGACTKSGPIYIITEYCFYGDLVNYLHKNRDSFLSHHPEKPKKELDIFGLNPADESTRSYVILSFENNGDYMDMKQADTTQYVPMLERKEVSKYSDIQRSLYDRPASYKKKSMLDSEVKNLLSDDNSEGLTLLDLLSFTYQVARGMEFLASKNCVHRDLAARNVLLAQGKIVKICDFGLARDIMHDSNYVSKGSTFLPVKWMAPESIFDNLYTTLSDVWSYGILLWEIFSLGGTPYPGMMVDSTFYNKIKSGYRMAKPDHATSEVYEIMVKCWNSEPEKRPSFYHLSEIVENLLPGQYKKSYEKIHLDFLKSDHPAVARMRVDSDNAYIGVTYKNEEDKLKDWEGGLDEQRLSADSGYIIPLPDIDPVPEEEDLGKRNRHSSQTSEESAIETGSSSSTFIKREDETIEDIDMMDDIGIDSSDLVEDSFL
Compound,IC50 [1] [nM],IC50 [2] [nM]
COc1cc2nccc(Oc3ccc(NC(=S)NC(=O)c4ccccc4Cl)cc3)c2cc1OC,5,
COc1cc2nccc(Oc3ccc(NC(=S)NC(=O)C4CCCCC4)cc3)c2cc1OC,15,
COc1cc2ncnc(Oc3ccc(NC(=O)NCCC4CCCCC4)cc3)c2cc1OC,9,< 30
COc1cc2ncnc(Oc3ccc(NC(=S)NCc4ccccc4)cc3)c2cc1OC,46,303
COc1cc2ncnc(Oc3ccc(NC(=O)NC4CCCCC4)cc3)c2cc1OC,7,27
COc1cc2nccc(Oc3ccc(NC(=S)NC4CCCCC4)cc3)c2cc1OC,40,69
COc1cc2nccc(Oc3ccc(NC(=O)NC4CCCCC4)cc3)c2cc1OC,12,22
COc1cc2nccc(Oc3ccc(NC(=S)NC(=O)c4ccccc4)cc3)c2cc1OC,8,
COc1cc2nccc(Oc3ccc(NC(=O)Oc4ccccc4)cc3)c2cc1OC,5,
COc1cc2ncnc(Oc3ccc(NC(=S)NCC4CCCCC4)cc3)c2cc1OC,37,153
COc1cc2nccc(Oc3ccc(NC(=O)OCCC4CCCCC4)cc3)c2cc1OC,18,80
COc1cc2nccc(Oc3ccc(NC(=O)NCCC4CCCCC4)cc3)c2cc1OC,6,< 30
